# Screens (PubChem)
# Most compounds without a hit are left out; they make up all but 4.3% or so of the library.
# GalR3 antag = GalR3 antagonists in HEK293 cells, primary screen, cell-based, fluorescence readout; Galanin receptor type 3 (Homo sapiens), O60755; HEK293 GalR3-CNG cAMP membrane potential fluorescence; galR3 body fused to GalR1 C-terminus; inhibition, % at 3 µM; 360,000 compounds, 0.44% hits;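 active = inhibition above the screen-wide average plus 3 SD, cut at about 13% in these data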;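 also: forskolin and galanin both at EC90 stimulate the cells; cAMP rise reported by CNG channel membrane potential dye signal; 0% = forskolin plus galanin with DMSO and 100% = forskolin alone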
# TAAR1 antag = human TAAR1 antagonists, primary screen, Fluo-8 calcium fluorescence, CHO RD-HGA16 cells. Trace amine-associated receptor 1 (Homo sapiens), Q96RJ0. antagonist. inhibition, % at 3 µM. 360,000 compounds, 1.5% hits. AID 624466, 2012;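 active = inhibition above a per-plate cutoff, the mean inhibition of test compounds on that plate plus 3 SD, cut at about 49% in these data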;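 also: 0% = DMSO plus EC80 beta-PEA response and 100% = DMSO alone without agonist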
#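 Test system: RD-HGA16 CHO cells with stable hTAAR1 and Gα16 / Probe or stimulus: EC80 β-phenethylamine stimulus / Times: seeding 17-24 h prior, 75-min 37 °C, 30-min RT dye loading / Detection: Fluo-8 calcium-sensitive fluorescence / Read-out basis: % inhibition scaled between DMSO and EC80 PEA controls / Repeats: singlicate, one well per test compound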
# OX1R antag-1 = OX1R (HCRTR1) antagonists, primary screen, fluorescence, CHO/OX1R cells, Fluo-8 calcium, orexin A; Orexin/Hypocretin receptor type 1 (Homo sapiens), O43613; Fluo-8 calcium fluorescence; inhibition, % at 5 µM; 330,000 compounds, 0.43% hits; AID 434989, 2010;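 active = inhibition above its plate's threshold, mean inhibition of all tested compounds on the plate plus 3 SD, cut at about 37% in these data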;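 also: 0% = orexin A challenge wells and 100% = SB-334867-A antagonist wells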
# Target sequence (O43613 whole entry, looked up): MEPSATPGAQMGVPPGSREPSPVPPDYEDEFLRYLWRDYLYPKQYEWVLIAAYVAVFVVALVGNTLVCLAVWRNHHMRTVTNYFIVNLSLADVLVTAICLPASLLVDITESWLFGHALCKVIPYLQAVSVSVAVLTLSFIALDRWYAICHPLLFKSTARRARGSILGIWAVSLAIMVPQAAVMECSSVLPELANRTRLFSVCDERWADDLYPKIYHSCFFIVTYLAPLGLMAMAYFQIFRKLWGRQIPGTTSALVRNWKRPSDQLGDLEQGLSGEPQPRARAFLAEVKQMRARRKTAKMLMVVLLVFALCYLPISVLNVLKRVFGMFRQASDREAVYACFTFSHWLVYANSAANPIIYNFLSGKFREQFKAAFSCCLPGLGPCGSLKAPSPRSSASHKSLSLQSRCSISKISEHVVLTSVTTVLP
# OX1R antag-2 = antagonists of human orexin 1 receptor (OX1R); inhibition, % at 6.6 µM; OX1R-expressing cells, FRET antagonist read-out; 330,000 compounds, 1.8% hits; in the data active = inhibition mostly above about 38%, no sharp cut-off; inactive = mostly below about 40%;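 also: 0% = agonist challenge alone and 100% = reference antagonist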
# TAAR1 agonist = human TAAR1 agonists, primary screen, Fluo-8 calcium fluorescence, CHO RD-HGA16 cells; AID 624467, 2012; 360,000 compounds, 0.99% hits; vehicle wells 0%, saturating PEA agonist 100%; Trace amine-associated receptor 1 (Homo sapiens), Q96RJ0; activation, % at 3 µM;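 active = activation above the mean activation of all test compounds in the run plus 3 SD, cut at about 38% in these data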
#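 Assay system: CHO-derived RD-HGA16 cells with stable Gα16 and human TAAR1; timing: 17-24 h seeding, 75 min 37 °C dye, 30 min RT; read-out: % activation from peak over basal fluorescence ratio, DMSO-to-PEA scaled; measured by: kinetic Fluo-8 calcium fluorescence; benchmarks: low control DMSO, high control PEA (EC100); doses: 3 µM single concentration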
# CHO parental Ca = ATP-evoked calcium signal inhibitors, parental CHO, primary screen, counter-screen for OX1R antagonist project, cell-based, fluorescence, Fluo-8 calcium dye | parental CHO-K1, ATP-induced calcium, Fluo-8 fluorescence | inhibition, % at 5.6 µM | 330,000 compounds, 0.63% hits | AID 463079, 2010;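 active = inhibition above that plate's mean sample inhibition plus 3 SD, cut at about 26% in these data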;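 also: 0% = ATP-challenged DMSO wells and 100% = DMSO wells without ATP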
#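 Assay system: parental CHO cells; Read-out basis: percent inhibition of ATP-evoked calcium rise, normalized to controls; Benchmarks: ATP and no-ATP DMSO wells; Compound dosing: single nominal dose of 5.6 µM per compound; Signal: Fluo-8 calcium dye fluorescence; Also added: ATP as calcium-mobilizing challenge; Repeats: singlicate.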
# * marks the source's active call; other numbers are inactive results; / = no result shown.
SMILES,GalR3 antag,TAAR1 antag,OX1R antag-1,OX1R antag-2,TAAR1 agonist,CHO parental Ca
CCCCNC(=S)Nc1ccc(C(F)(F)F)cc1,-4,3,29,65,3,71*
C=CCc1cccc2cc(C(=O)N(C)C)c(=O)oc12,-6,0,-7,13,-1,-14
Cc1cc(C)c(S(=O)(=O)c2ccc(C(C)(C)C)cc2)c(Cl)n1,-14,15,2,11,22,43*
CCN(CC)c1ccc2c(-c3ccc(S(=O)(=O)O)cc3S(=O)(=O)[O-])c3ccc(=[N+](CC)CC)cc-3oc2c1,/,/,93*,-38,/,75*
NN1C(=O)c2cccc3c(C(=O)O)ccc(c23)C1=O,6,0,-7,58*,2,-10
CC(C)C(=O)N1CCN(c2ccc(NC(=O)c3ccc([N+](=O)[O-])o3)cc2)CC1,-3,18,-9,46*,3,-2
COc1ccc(N(CC(=O)N2CCc3ccccc3C2)S(=O)(=O)c2c(C)[nH]c(=O)[nH]c2=O)cc1,-2,-8,-10,10,1,-2
O=c1c2sc(-c3ccccc3)cc2nc2n1CCC2,-4,8,-16,52*,3,-10
COC(=O)C1CCCN1S(=O)(=O)c1ccc([N+](=O)[O-])cc1 (stereo not drawn),-4,3,0,36*,9,18
COc1ccc(-c2coc3c(C(=O)Nc4ccc(OC)nc4)cccc23)c(C)c1,-8,28,/,/,1,/
O=Cc1cc(-c2ccccc2)[nH]c1-c1ccccc1,-11,13,21,6,17,74*
Cn1ncc2c(Nc3ccc([N+](=O)[O-])cc3)nc(Cl)nc21,-5,-2,/,/,41*,/
O=c1c2cccc3c2c(nn1CN1CCOCC1)-c1ccccc1-3,/,/,0,71*,/,-12
CCN(CC)CC(O)Cn1c(C)c(-c2ccccc2)c2cc([N+](=O)[O-])ccc21 (stereo not drawn),-15,11,2,14,30,-13
COc1ccc(N(CC(=O)Nc2ccc3c(c2)OCO3)S(=O)(=O)c2ccccc2)c(OC)c1,-6,56*,-5,12,13,-9
O=c1c2ccccc2oc2ccc(-c3ccc4cc[nH]c4c3)cc12,/,/,24,36,/,-2
Cc1onc(-c2ccccc2)c1C(=O)OCC(=O)Nc1ccccc1Cl,-6,-7,/,/,-2,/
Cc1[nH]nc(SCC(=O)NCCc2ccccc2)c1[N+](=O)[O-],-6,75*,1,9,39*,-2
CCc1sc(N2C(=O)C3C4CCC(C4=C(C)C)C3C2=O)nc1-c1ccccc1 (stereo not drawn),-4,-16,23,38*,-1,-38
CC(=O)c1c(C)[nH]c(C(=O)CSc2nnc(-c3ccccc3)o2)c1C,-3,56*,-8,18,33,14
O=C(Nc1nnc(-c2ccc3c(c2)CCCC3)o1)c1ccc(Cl)cc1Cl,2,16,5,55*,35,-5
Cc1ccc(C(=O)N/N=C/c2ccc([N+](=O)[O-])s2)cc1,0,17,-3,55,14,6
O=C(Nc1cccc(S(=O)(=O)C(F)(F)F)c1)[C@H]1C[C@H](O)[C@@H](CO)O1,-2,1,/,/,0,/
O=C(Cn1ccc2cc(S(=O)(=O)N3CCCC3)ccc21)NCCc1ccccc1,-7,-10,21,55*,31,-4
O=C(NCc1nnnn1-c1ccc(F)cc1)C(=O)c1c[nH]c2ccccc12,-8,38,/,/,18,/
SMILES,GalR3 antag,TAAR1 antag,OX1R antag-1,OX1R antag-2,TAAR1 agonist,CHO parental Ca
N#Cc1cc([N+](=O)[O-])ccc1NC(=O)CSc1n[nH]c(=O)n1C1CC1,3,-3,-4,33*,2,-1
Cc1ccc(C(=O)N/C(=C/c2ccc(-c3ccc([N+](=O)[O-])cc3)o2)C(=O)NCCCN(C)C)cc1,2,-27,-23,21,0,0
CC(=O)c1c(-c2ccccc2)c2cc(Cl)ccc2[nH]c1=O,-4,2,2,67*,14,-19
O=C(Nc1ccccc1)Nc1ccc(-n2ccc(C(F)(F)F)n2)cc1,-1,58*,37,24,12,41*
CCOC(=O)c1ccc[n+](CC(=O)c2ccccc2)c1,2,4,-36,29,2,-7
CCCc1nc(SCC(=O)c2ccc3c(c2)NC(=O)CO3)[nH]c(=O)c1CC,-3,-4,/,/,11,/
O=C1C(Cl)=C(NS(=O)(=O)c2ccc([N+](=O)[O-])cc2)C(=O)c2ccccc21,0,-7,0,45*,1,12
COC(=O)[C@]12CCCCC=C1N(CCc1ccc(OC)c(OC)c1)C(=O)[C@H](CC(=O)N1CCSCC1)C2,-4,61*,/,/,12,/
CCOC(=O)c1cc2c(=O)n3cccc(C)c3nc2n(CCCOC)c1=NC(=O)c1cccnc1,-1,35,-30,42,19,-18
O=C(Nc1ccc(Cl)c(Cl)c1)Nc1ccccc1NS(=O)(=O)c1cccs1,-1,18,2,66,11,35*
COc1cc(/C=C2\Oc3cc(O)ccc3C2=O)ccc1O,-5,10,33,60*,5,22
COc1cccc(NC(=O)Cc2csc(NC(=O)Nc3ccccc3OC)n2)c1,-5,56*,-22,6,12,16
O=C(CSc1ccc(C(F)(F)F)cc1[N+](=O)[O-])Nc1ccccc1,3,31,17,7,28,59*
CC1ON=C(c2ccccn2)N(Cc2ccc(S(C)(=O)=O)cc2)C1=O (stereo not drawn),3,2,/,/,0,/
O=[N+]([O-])c1ccc2nc(-c3cccnc3)[nH]c2c1,-8,8,-13,32,7,0
CCc1cc2cc(C)ccc2nc1SCC(=O)NNC(=O)c1ccco1,-10,-15,-19,48*,-6,-14
Cc1cccn2cc(-c3ccccc3)nc12,-3,9,-6,20,3,-16
CCn1c(O)c(N=NC(=O)CNc2ccc(C)cc2)c2ccccc21,-6,-13,-23,28,0,-17
CC(NC(=O)C1CCN(C(=O)c2cccs2)CC1)c1ccc(S(N)(=O)=O)cc1 (stereo not drawn),-4,-3,3,5,12,-3
CCOc1ccc(N2C(=O)CC(N(Cc3ccco3)C(=O)CC)C2=O)cc1 (stereo not drawn),-3,-3,-3,5,5,-4
COc1ccc(-c2ccc3c(c2)S(=O)(=O)c2cccc(C(=O)N4CCN(C5CCCCC5)CC4)c2C3=O)cc1OC,0,52*,-2,26,20,-13
CCCNC(=O)C(Cc1ccc(I)cc1)NC(=O)c1ccc(C#N)cc1 (stereo not drawn),-2,-10,-12,4,12,-11
N#CC(=C=[N-])c1nc2ccccc2nc1-[n+]1cccc(NC(=O)c2ccccc2)c1,3,-16,-10,26,8,-6
